Published values gathered from unrelated publications.
Compare with care: the assays were run in different laboratories.

SMILES	system	setting	quantity	value
CC(C)(Nc1nc(-c2ccccn2)nc2ccccc12)c1ccccn1	female BALB/c mouse, plasma	intravenous, 1 mg/kg	MRT(0-inf)	1.2 h
COc1nc(-c2cc(C)c(N[C@@H](C)c3c(F)cc(F)cc3F)nn2)ccc1-n1cnc(C)c1	male CD-1 mouse, plasma	oral, 5 mg/kg, single dose	MRT(0-t)	5.24 h
CNC(=O)c1cc(OC)cc2c(N3CCc4c(cc(Cn5ccnc5)cc4-c4cn(C)nc4C(F)(F)F)C3=O)ccnc12	male CD-1 mouse, plasma	oral, 50 mg/kg	MRT(0-inf)	2 h
c1ccc(-c2nc(N3CCC(c4ccccn4)C3)c3ccccc3n2)nc1 (stereo not shown)	female BALB/c mouse, plasma	oral, 50 mg/kg	MRT(0-inf)	5.7 h
CC1(C)CC[C@]2(C(=O)O)CC[C@]3(C)C(=CC[C@@H]4[C@@]5(C)C[C@@H](O)[C@H](OC(=O)/C=C/c6ccc(O)cc6)C(C)(C)[C@@H]5CC[C@]43C)[C@@H]2C1 (relative stereo)	mouse, plasma	intraperitoneal, 85 µmol/kg, single dose	MRT(0-inf)	11.9 h
COc1nc(-c2cc(C)c(N[C@@H](C)c3cc(F)cc(F)c3)nn2)ccc1-n1cnc(C)c1	male CD-1 mouse, plasma	intravenous, 1 mg/kg, single dose	MRT(0-t)	3.3 h
Cc1ccc2cncc(N3CCc4c(cc(Cn5ccnc5)cc4-c4cn(C)nc4C(F)(F)F)C3=O)c2c1	male CD-1 mouse, plasma	oral, 50 mg/kg	MRT(0-inf)	3.5 h
COc1ccc2cc(CCC[18F])ccc2c1	male BALB/c mouse, plasma	intravenous	MRT	0.698 h
Cc1cc(NC(=O)c2cccc3cc(-c4cccc5[nH]nc(N)c45)ccc23)ccc1F	male CD-1 mouse, brain	oral, 10 mg/kg	MRT(0-inf)	3.74 h
CCc1cc(C(=O)NC)c2nccc(N3CCc4c(cc(Cn5ccnc5)cc4-c4cn(C)nc4C(F)(F)F)C3=O)c2c1	male CD-1 mouse, plasma	oral, 50 mg/kg	MRT(0-inf)	3.1 h
